Tests used:
[1] = molecular target: Testis-specific serine/threonine-protein kinase 1 (Homo sapiens) (UniProt Q9BXA7); test: Inhibition of TSSK1 (unknown origin) at 1 uM in presence of 100 uM ATP
[2] = molecular target: Mitogen-activated protein kinase kinase kinase kinase 5 (Homo sapiens) (UniProt Q9Y4K4); test: Inhibition of MAP4K5 (unknown origin) at 1 uM in presence of 100 uM ATP
[3] = Selectivity index, ratio of IC50 for human HCT116 cells to IC50 for recombinant AKT (unknown origin); design: species or system HCT-116
[4] = Inhibition of PKAalpha (unknown origin) after 1 hr by Z'-LYTE kinase assay in presence of 4 uM ATP; design: species or system Homo sapiens
Method in brief: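 Z′-LYTE FRET assay measuring phosphorylation of a peptide substrate by recombinant kinase, independent of mechanism. IC50 is the average of three independent experiments, with 95% confidence intervals.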

[5] = molecular target: RAC-alpha serine/threonine-protein kinase (Homo sapiens, UniProt P31749); test: Inhibition of AKT1 (unknown origin) at 1 uM in presence of 100 uM ATP
[6] = molecular target: PAS domain-containing serine/threonine-protein kinase (Homo sapiens) (UniProt Q96RG2); test: Inhibition of PASK (unknown origin) at 1 uM in presence of 100 uM ATP
[7] = molecular target: Serine/threonine-protein kinase Chk1 (Homo sapiens) (UniProt O14757); test: Inhibition of CHK1 (unknown origin) at 1 uM in presence of 100 uM ATP
[8] = molecular target: Mitogen-activated protein kinase 14 (Homo sapiens) (UniProt Q16539); test: Inhibition of MAPK14 (unknown origin) at 1 uM in presence of 100 uM ATP
[9] = molecular target: Calcium/calmodulin-dependent protein kinase type IV (Homo sapiens) (UniProt Q16566); test: Inhibition of CAMK-4 (unknown origin) at 1 uM in presence of 100 uM ATP
[10] = molecular target: Serine/threonine-protein kinase Chk2 (Homo sapiens) (UniProt O96017); test: Inhibition of CHK2 (unknown origin) at 1 uM in presence of 100 uM ATP
[11] = molecular target: Cyclin-dependent kinase 1/cyclin B1 (Homo sapiens) (UniProt P06493+P14635); test: Inhibition of CDK1/cyclinB (unknown origin) at 1 uM in presence of 100 uM ATP; format: protein-complex assay
[12] = molecular target: Focal adhesion kinase 1 (Homo sapiens) (UniProt Q05397); test: Inhibition of PTK2 (unknown origin) at 1 uM in presence of 100 uM ATP
[13] = molecular target: AMP-activated protein kinase, AMPK (Homo sapiens) (UniProt P54646+O43741+P54619+Q9UGJ0+Q9Y478+Q13131+Q9UGI9); test: Inhibition of AMPKalpha1/beta1/gamma1 (unknown origin) at 1 uM in presence of 100 uM ATP; format: protein-complex assay
[14] = molecular target: Ribosomal protein S6 kinase alpha-1 (Homo sapiens) (UniProt Q15418); test: Inhibition of RSK1 (unknown origin) at 1 uM in presence of 100 uM ATP
[15] = molecular target: Tyrosine-protein kinase SYK (Homo sapiens) (UniProt P43405); test: Inhibition of SYK (unknown origin) at 1 uM in presence of 100 uM ATP
[16] = molecular target: Epidermal growth factor receptor (Homo sapiens) (UniProt P00533); test: Inhibition of EGFR (unknown origin) at 1 uM in presence of 100 uM ATP
[17] = molecular target: Mitogen-activated protein kinase 1 (Homo sapiens) (UniProt P28482); test: Inhibition of MAPK1 (unknown origin) at 1 uM in presence of 100 uM ATP
[18] = molecular target: Vascular endothelial growth factor receptor 1 (Homo sapiens) (UniProt P17948); test: Inhibition of FLT1 (unknown origin) at 1 uM in presence of 100 uM ATP
[19] = Selectivity index, ratio of IC50 for human NCI-H460 cells to IC50 for recombinant AKT (unknown origin)
[20] = Growth inhibition of human HCT116 cells after 72 hrs by coulter counter method; format: functional, cell-based; conditions: HCT-116, 72 h
[21] = molecular target: Serine/threonine-protein kinase Sgk1 (Homo sapiens) (UniProt O00141); test: Inhibition of SGK1 (unknown origin) at 1 uM in presence of 100 uM ATP
[22] = molecular target: 5'-AMP-activated protein kinase catalytic subunit alpha-1 (Homo sapiens) (UniProt Q13131); test: Inhibition of AMPKalpha1 (unknown origin) at 1 uM in presence of 100 uM ATP
[23] = molecular target: Vascular endothelial growth factor receptor 2 (Homo sapiens) (UniProt P35968); test: Inhibition of VEGFR2 (unknown origin) at 1 uM in presence of 100 uM ATP
[24] = molecular target: MAP kinase-interacting serine/threonine-protein kinase 1 (Homo sapiens) (UniProt Q9BUB5); test: Inhibition of MKNK1 (unknown origin) at 1 uM in presence of 100 uM ATP
[25] = molecular target: Dual specificity mitogen-activated protein kinase kinase 1 (Homo sapiens) (UniProt Q02750); test: Inhibition of MEK1 (unknown origin) at 1 uM in presence of 100 uM ATP
[26] = molecular target: Tyrosine-protein kinase Lyn (Homo sapiens) (UniProt P07948); test: Inhibition of LYN A (unknown origin) at 1 uM in presence of 100 uM ATP
[27] = molecular target: Serine/threonine-protein kinase PLK1 (Homo sapiens) (UniProt P53350); test: Inhibition of PLK1 (unknown origin) at 1 uM in presence of 100 uM ATP
[28] = molecular target: Protein kinase C alpha type (Homo sapiens) (UniProt P17252); test: Inhibition of PKCalpha (unknown origin) at 1 uM in presence of 100 uM ATP
[29] = molecular target: Aurora kinase A (Homo sapiens) (UniProt O14965); test: Inhibition of AURKA (unknown origin) at 1 uM in presence of 100 uM ATP
[30] = molecular target: Ribosomal protein S6 kinase beta-1 (Homo sapiens) (UniProt P23443); test: Inhibition of p70S6K (unknown origin) at 1 uM in presence of 100 uM ATP
[31] = molecular target: Receptor tyrosine-protein kinase erbB-4 (Homo sapiens) (UniProt Q15303); test: Inhibition of ERBB4 (unknown origin) at 1 uM in presence of 100 uM ATP
[32] = molecular target: Proto-oncogene tyrosine-protein kinase Src (Homo sapiens) (UniProt P12931); test: Inhibition of SRC (unknown origin) at 1 uM in presence of 100 uM ATP
[33] = molecular target: Maternal embryonic leucine zipper kinase (Homo sapiens) (UniProt Q14680); test: Inhibition of MELK (unknown origin) at 1 uM in presence of 100 uM ATP
[34] = molecular target: CDK2/Cyclin A2 (Homo sapiens) (UniProt P24941+P20248); test: Inhibition of CDK2/cyclinA (unknown origin) at 1 uM in presence of 100 uM ATP; format: protein-complex assay
[35] = molecular target: Calcium/calmodulin-dependent protein kinase type 1D (Homo sapiens) (UniProt Q8IU85); test: Inhibition of CAMK1D (unknown origin) at 1 uM in presence of 100 uM ATP
Chain of Calcium/calmodulin-dependent protein kinase type 1D (Homo sapiens) (Q8IU85 whole entry, looked up): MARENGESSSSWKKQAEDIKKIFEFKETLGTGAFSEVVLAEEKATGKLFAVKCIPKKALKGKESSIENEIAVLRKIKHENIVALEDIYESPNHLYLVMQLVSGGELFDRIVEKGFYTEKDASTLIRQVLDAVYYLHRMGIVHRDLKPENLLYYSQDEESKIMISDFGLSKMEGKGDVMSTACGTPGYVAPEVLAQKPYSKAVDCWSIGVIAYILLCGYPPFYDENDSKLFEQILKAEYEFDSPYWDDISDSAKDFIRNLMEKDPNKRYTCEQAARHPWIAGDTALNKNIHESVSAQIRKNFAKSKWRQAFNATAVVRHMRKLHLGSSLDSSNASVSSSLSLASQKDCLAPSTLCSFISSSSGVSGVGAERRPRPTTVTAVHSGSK

Chain of MAP kinase-interacting serine/threonine-protein kinase 1 (Homo sapiens) (Q9BUB5 whole entry, looked up): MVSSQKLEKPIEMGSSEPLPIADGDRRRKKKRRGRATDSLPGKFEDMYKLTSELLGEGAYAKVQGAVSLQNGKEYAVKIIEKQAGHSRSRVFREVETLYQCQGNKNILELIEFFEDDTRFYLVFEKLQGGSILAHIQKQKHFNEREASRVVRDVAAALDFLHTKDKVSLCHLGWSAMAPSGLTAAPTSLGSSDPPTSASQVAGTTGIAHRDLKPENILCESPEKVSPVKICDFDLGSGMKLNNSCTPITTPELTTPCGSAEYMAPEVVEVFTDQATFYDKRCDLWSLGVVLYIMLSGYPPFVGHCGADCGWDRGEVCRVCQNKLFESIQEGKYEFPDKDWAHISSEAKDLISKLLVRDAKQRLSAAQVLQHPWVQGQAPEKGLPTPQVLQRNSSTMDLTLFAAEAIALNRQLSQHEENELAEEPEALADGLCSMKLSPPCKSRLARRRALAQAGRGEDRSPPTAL
Chain of Mitogen-activated protein kinase kinase kinase kinase 5 (Homo sapiens) (Q9Y4K4 whole entry, looked up): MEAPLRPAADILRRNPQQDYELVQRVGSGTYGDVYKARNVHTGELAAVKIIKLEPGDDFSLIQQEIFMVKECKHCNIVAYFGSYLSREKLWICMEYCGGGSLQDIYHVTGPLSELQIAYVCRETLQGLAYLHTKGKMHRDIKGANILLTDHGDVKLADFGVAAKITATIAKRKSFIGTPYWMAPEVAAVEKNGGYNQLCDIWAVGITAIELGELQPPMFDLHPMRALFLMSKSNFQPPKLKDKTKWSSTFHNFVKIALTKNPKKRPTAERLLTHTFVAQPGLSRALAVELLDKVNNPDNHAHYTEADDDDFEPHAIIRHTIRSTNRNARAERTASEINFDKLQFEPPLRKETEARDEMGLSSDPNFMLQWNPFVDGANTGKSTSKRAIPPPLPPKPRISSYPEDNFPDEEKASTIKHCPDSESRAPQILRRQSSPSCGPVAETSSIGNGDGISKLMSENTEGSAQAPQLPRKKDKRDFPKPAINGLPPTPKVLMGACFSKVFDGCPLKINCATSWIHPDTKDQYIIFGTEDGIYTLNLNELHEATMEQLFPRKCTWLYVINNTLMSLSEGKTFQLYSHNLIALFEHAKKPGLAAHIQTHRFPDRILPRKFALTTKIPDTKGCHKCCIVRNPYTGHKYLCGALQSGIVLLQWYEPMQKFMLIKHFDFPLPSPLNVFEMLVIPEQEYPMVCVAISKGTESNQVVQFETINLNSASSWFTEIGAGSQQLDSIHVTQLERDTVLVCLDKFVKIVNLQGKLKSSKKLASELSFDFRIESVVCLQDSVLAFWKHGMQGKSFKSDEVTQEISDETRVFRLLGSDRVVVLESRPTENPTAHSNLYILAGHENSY
Chain of RAC-alpha serine/threonine-protein kinase (P31749 whole entry, the tested form may be a part): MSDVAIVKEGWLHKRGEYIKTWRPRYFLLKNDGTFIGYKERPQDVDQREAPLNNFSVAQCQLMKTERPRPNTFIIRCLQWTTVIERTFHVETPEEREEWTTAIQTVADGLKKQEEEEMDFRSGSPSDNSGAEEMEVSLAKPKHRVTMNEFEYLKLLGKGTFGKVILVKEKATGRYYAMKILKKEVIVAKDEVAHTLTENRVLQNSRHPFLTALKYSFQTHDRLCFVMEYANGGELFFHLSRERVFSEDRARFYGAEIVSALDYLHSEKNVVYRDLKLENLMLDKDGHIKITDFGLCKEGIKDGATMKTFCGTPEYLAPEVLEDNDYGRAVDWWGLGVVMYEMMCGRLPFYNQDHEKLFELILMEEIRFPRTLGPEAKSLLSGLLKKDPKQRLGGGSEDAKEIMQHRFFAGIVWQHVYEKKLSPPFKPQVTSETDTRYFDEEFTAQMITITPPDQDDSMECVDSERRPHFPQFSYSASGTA
Chain of Mitogen-activated protein kinase 1 (Homo sapiens) (P28482 whole entry): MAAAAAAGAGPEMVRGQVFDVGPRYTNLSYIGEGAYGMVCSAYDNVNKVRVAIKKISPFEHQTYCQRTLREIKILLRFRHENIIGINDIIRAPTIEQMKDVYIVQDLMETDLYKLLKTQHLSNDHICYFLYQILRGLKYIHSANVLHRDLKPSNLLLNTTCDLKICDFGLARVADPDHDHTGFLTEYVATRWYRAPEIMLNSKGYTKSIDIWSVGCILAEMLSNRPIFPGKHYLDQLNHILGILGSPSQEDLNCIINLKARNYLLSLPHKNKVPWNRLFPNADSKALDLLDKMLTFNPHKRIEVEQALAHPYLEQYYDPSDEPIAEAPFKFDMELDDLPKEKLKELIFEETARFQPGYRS
Chain of Serine/threonine-protein kinase Chk1 (Homo sapiens) (O14757 whole entry): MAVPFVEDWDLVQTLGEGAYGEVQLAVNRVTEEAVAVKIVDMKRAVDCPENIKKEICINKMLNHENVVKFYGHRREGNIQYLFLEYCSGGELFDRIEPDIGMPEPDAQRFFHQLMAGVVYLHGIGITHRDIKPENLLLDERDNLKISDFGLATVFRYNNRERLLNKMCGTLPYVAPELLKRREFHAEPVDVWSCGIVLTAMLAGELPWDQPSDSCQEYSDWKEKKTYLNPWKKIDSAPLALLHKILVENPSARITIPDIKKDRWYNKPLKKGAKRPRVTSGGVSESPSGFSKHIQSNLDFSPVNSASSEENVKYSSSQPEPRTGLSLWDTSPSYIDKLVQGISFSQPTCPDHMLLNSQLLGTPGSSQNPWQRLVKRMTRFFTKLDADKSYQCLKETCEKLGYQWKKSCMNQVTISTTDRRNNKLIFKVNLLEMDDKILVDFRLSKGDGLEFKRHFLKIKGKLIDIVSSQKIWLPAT
Chain of Maternal embryonic leucine zipper kinase (Homo sapiens) (Q14680 whole entry, looked up): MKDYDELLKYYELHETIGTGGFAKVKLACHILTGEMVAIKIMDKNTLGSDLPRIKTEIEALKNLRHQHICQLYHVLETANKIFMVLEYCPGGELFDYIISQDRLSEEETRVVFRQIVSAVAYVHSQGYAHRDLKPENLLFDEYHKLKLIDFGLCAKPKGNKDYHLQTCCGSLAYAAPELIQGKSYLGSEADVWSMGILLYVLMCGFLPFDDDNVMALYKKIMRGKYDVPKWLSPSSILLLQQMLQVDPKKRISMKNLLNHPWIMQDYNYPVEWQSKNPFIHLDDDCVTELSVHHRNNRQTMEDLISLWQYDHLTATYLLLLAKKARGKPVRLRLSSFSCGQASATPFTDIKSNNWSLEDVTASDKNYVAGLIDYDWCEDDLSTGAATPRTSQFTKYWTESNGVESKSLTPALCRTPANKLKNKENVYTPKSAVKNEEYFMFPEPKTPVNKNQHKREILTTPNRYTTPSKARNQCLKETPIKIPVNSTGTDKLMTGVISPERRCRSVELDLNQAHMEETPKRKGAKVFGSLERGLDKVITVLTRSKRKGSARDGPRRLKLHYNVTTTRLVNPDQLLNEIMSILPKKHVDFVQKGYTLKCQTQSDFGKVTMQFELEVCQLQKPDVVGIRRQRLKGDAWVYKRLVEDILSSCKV
Chain of Vascular endothelial growth factor receptor 2 (Homo sapiens) (P35968 whole entry): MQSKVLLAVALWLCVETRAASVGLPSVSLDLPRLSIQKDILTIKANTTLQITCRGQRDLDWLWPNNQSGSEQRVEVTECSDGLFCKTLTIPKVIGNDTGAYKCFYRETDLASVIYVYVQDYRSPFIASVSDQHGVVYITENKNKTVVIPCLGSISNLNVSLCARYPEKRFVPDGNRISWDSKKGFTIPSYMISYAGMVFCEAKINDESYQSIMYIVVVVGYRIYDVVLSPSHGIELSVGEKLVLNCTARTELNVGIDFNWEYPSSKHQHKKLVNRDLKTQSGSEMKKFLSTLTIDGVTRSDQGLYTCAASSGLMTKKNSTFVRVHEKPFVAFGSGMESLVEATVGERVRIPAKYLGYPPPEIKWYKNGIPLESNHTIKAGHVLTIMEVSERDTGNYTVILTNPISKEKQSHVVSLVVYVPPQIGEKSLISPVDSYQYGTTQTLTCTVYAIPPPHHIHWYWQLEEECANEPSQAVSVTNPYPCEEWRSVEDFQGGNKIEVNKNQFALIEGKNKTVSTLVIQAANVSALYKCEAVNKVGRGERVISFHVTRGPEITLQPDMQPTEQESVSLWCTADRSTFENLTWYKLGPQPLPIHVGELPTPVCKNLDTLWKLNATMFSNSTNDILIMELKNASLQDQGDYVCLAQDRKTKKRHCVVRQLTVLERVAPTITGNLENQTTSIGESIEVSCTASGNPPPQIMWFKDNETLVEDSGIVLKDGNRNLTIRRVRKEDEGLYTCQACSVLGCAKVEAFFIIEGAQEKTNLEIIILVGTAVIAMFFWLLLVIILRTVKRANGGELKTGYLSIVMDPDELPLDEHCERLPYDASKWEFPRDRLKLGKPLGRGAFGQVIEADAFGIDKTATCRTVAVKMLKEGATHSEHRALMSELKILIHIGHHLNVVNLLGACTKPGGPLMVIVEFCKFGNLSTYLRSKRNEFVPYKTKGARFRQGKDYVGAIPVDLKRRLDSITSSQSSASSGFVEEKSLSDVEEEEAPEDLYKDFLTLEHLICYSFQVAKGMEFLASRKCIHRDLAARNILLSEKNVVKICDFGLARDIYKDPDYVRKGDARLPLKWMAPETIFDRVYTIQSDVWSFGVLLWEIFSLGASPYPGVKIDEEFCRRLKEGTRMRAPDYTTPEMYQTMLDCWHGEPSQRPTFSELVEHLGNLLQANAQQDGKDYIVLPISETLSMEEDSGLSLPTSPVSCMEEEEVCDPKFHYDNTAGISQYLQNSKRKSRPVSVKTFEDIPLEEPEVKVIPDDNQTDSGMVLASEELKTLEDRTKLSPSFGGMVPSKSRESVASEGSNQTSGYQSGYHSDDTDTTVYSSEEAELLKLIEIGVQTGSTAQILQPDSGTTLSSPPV

C=CC(=O)[C@H](Cc1ccccc1)NC(=O)OC(C)(C)C
inhibition [1]: -1% | inhibition [2]: 22% | Ratio IC50 [3]: 37 | IC50 [4]: 52.6 µM | inhibition [5]: 50% | inhibition [6]: 19% | inhibition [7]: 5% | inhibition [8]: 17% | inhibition [9]: 50% | inhibition [10]: 46% | inhibition [11]: 9% | inhibition [12]: -4% | inhibition [13]: 46% | inhibition [14]: 5% | inhibition [15]: -1% | inhibition [16]: -2% | inhibition [17]: 15% | inhibition [18]: 2% | Ratio IC50 [19]: 39 | IC50 [20]: 21.5 µM | inhibition [21]: 34% | inhibition [22]: 46% | inhibition [23]: -6% | inhibition [24]: 2% | inhibition [25]: 5% | inhibition [26]: 5% | inhibition [27]: 10% | inhibition [28]: 18% | inhibition [29]: 35% | inhibition [30]: 14% | inhibition [31]: 9% | inhibition [32]: -4% | inhibition [33]: 62% | inhibition [34]: 3% | inhibition [35]: 36%

— ChEMBL document CHEMBL3297689, “Phenylalanine-Based Inactivator of AKT Kinase: Design, Synthesis, and Biological Evaluation” (ACS Med Chem Lett, 2014)
